# Data taken from PubChem BioAssay AID2645 (Broad Institute, 2010).
# Activity calls are given as the source filed them.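 Rule for the calls: active = cAMP rise above 50% of the positive control response, mean of two replicates; inactive = cAMP rise at or below 50% of control.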
# System: human washed platelets, cAMP competitive ELISA, 5 min
# Experiment: platelet cAMP elevation by compounds, confirmation, counter-screen for platelet activation inhibitor project, cell-based, competitive ELISA, PGE1 reference (AID 2645)
# Conditions: at 10 µM; active compounds read high
# How it was run: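 Test system: washed donor platelets; doses: 10 µM, single dose; timing: 5 min compound treatment; signal: competitive cAMP ELISA, platelet lysates, 0.5% Triton X-100, 0.1 M HCl; benchmarks: PGE1 1 µM high, DMSO 0.3% neutral; replicates: duplicates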
row,SMILES,"cAMP induction, % of PGE1"
1,Cc1ccc(-n2c(N)c(C#N)c(-c3ccccc3)c(C#N)c2=O)cc1,-16.7% (inactive)
2,CCOc1cc(/C=N/NC(N)=O)cc(Br)c1OCC(=O)Nc1ccccc1C,155%
3,COc1cc2c(cc1OC)-c1cc(Nc3ccccc3C)nc(=O)n1CC2,638%
4,COc1ccc(/C=N/N(C)c2cc(=O)n(C)c(=O)[nH]2)cc1OC,136%
5,COC(=O)CS(=O)(=O)c1ccc2c(c1)CC(=O)N2,57.2%
6,COc1ccccc1C(=O)Nc1c[nH]c(=O)[nH]c1=O,97.7%
7,COc1cc2c(cc1OC)-c1cc(N3CCCCCC3)nc(=O)n1CC2,83.7%
8,COc1cc2c(cc1OC)-c1cc(Nc3ccc(F)cc3)nc(=O)n1CC2,210%
9,CCC(CC)=N/N=C/c1c(O)n(CC)c2cc(C3=NNC(=O)CC3)ccc12,109%
10,COc1ccccc1-n1cc(-c2ccc(Cl)cc2)[nH]c1=O,32.2% (inactive)
11,O=C(Nc1cccc(NC(=O)c2ccccc2Cl)c1)c1ccco1,-18.7% (inactive)
12,COc1cc2c(cc1OC)-c1cc(N3CCc4ccccc43)nc(=O)n1CC2,74.8%
13,O=c1[nH]c2c(s1)C=Nc1ccccc1N2,163%
14,COc1cc2c(cc1OC)/C(=C/C(=O)c1ccc(NC(C)=O)cc1)NCC2,67.8%
15,Cc1[nH]c(=O)c(C#N)c(C)c1CSc1ncccn1,55.4%
16,C/C(=N/NC(=O)C1CCCC1)c1ccc(NC(=O)C(F)(F)F)cc1,-25% (inactive)
